# Screening data (PubChem)
# APJ ag = APJ receptor agonism; P35414; CHO-K1 APJ PathHunter beta-arrestin, luminescence; 0% DMSO wells, 100% apelin; activation, % at 20 µM; 0.11% of 330,000 active; AID 2520;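 active = activation more than six SD over the plate average, tested at 20 µM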;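 note: 0% = DMSO alone and 100% = apelin-13 at 10 nM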
#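 Incubation: overnight seeding, 90 min compound at 25 °C, 1 h detection; test system: PathHunter CHO-K1 APJ (AGTRL-1) beta-arrestin reporter cells; amount: 1000 cells/well; doses: one dose, 20 µM compound, 1% DMSO; measured by: beta-gal luminescence; measure: agonist-driven arrestin binding to APJ; benchmarks: negative DMSO alone, positive Apelin-13 at 10 nM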
# APJ antagonist = APJ receptor antagonism; P35414; CHO-K1 APJ beta-arrestin complementation, luminescence; inhibition, % at 20 µM; 0.32% of 330,000 active; AID 2521;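 active = inhibition above about 40% at 20 µM, limit read from the data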;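 note: cells challenged with 10 nM apelin-13 agonist together with compound; plate controls were apelin-13 plus DMSO wells for no effect and DMSO wells lacking apelin-13 for full effect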
# CXCR6 inh = inhibitors of human CXCR6 receptor | 0.36% of 360,000 active | AID 602244 | O00574 | inhibition, % at 20 µM | CHO-K1 PathHunter CXCR6 beta-arrestin, luminescence; in the data active = inhibition above about 34%, passing the limit was not always enough;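 note: antagonist mode with CXCL16 agonist at 10 nM final; 0% = 10 nM CXCL16 with DMSO and 100% = unstimulated wells without agonist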
# CCR6 antagonist = antagonists of human CCR6 receptor. P51684. 0.49% of 340,000 active. CHO-K1 CCR6 PathHunter beta-arrestin, luminescence, CCL20-stimulated. inhibition, % at 20 µM;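 active = compounds whose inhibition of the agonist-driven luminescence signal at 20 µM reaches about 50%, limit read from the data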;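 note: cells stimulated with CCL20 at 14 nM final; plate controls were DMSO with CCL20 for no effect and DMSO without agonist for full effect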
# EBI2 antag = antagonists of human EBI2 receptor; P32249; EBI2 beta-arrestin recruitment, luminescence, 7a,25-OHC stimulated; inhibition, % at 5 µM; 0.81% of 360,000 active; AID 651636; in the data active = inhibition above about 38%;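 note: enzyme fragment complementation signal reports receptor beta-arrestin coupling in cells; 0% = agonist plus DMSO wells and 100% = wells without agonist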
# Target sequence (P32249 whole entry, looked up, the tested form may be a part): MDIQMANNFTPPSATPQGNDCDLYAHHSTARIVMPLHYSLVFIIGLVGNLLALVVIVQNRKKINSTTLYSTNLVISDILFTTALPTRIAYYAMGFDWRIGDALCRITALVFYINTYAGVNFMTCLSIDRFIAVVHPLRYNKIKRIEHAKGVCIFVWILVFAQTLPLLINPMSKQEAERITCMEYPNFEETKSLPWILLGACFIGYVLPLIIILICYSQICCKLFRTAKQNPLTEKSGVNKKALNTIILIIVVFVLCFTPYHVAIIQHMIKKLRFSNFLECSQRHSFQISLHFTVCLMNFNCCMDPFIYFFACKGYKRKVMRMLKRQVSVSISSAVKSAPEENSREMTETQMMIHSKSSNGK
# EBI2 antag conf = confirmation of human EBI2 receptor antagonists; inhibition, % at 5 µM; AID 651997; shares compounds with EBI2 antag; EBI2 beta-arrestin luminescence, 7a,25-OHC antagonism; 29% of 2,400 active;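 active = inhibition of at least 50%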
# EBI2 ag = counter-screen for EBI2 antagonists: EBI2 agonist activity | activation, % at 5 µM | shares compounds with EBI2 antag | EBI2-expressing cells, agonist mode, luminescence, 60 min; 0% vehicle, 100% 7α,25-dihydroxycholesterol control | 2,400 tested, under 10 active | AID 652000;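 active = activation of at least 50%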
# bGal cs = counter-screen for EBI2 antagonists: E. coli beta-galactosidase inhibition. shares compounds with EBI2 antag. purified beta-galactosidase, luminescent Galacton Star, 15 min. inhibition, % at 5 µM. 1% of 2,400 active. AID 652176;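 active = replicate-average signal at least 3 plate SD below neutral wells, shown as high inhibition, flagging enzyme-inhibiting false positives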;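 note: 0% = DMSO wells with enzyme and 100% = wells lacking enzyme; higher means stronger loss of beta-gal luminescence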
# Active calls of the source: *; . = not tested or not shown. Only some compounds are listed: those with a hit (about 1.5% of all), similar ones and a draw of the others.
SMILES,APJ ag,APJ antagonist,CXCR6 inh,CCR6 antagonist,EBI2 antag,EBI2 antag conf,EBI2 ag,bGal cs
COc1ccccc1Cc1c(-c2ccc(OC)c(OC)c2)nc2cc(C)c(Br)c(C)n12,.,.,10,.,14,.,.,.
C[C@@H]1CN([C@H](C)CO)S(=O)(=O)c2ccc(C#Cc3ccccc3F)cc2O[C@@H]1CN(C)C(=O)Cc1ccccc1,.,.,5,.,72*,79*,-1,-7
CCOC(=O)c1cnn(-c2nc(-c3ccccc3)cs2)c1C(F)(F)F,-3,-3,.,-7,.,.,.,.
CC1CCC(NC(=O)CSc2nnc(-c3cccnc3)o2)CC1 (configuration not stated),-3,14,3,5,-9,.,.,.
COc1ccc(S(=O)(=O)N2CCN(C(=O)c3cc(-c4ccccc4OC)n[nH]3)CC2)cc1,3,-4,-13,6,63*,38,1,7
CC(C)C[C@@H](CN1CCC[C@@H]1CN1C(=S)NC[C@@H]1Cc1ccc(O)cc1)N1C[C@H](Cc2ccc(O)cc2)N(CC2CCCCCC2)C1=S,.,.,-6,.,85*,47,0,-15
COc1ccc(/C=C(/CC(=O)NCc2ccc(Cl)cc2)c2nc3ccccc3s2)cc1,1,12,2,21,39*,1,-2,-12
CC(=O)Nc1ccccc1NC(=O)C/C(C)=N/NC(=O)Cc1cccc2ccccc12,1,4,6,-5,0,.,.,.
CC(=NCCc1c(C)[nH]c2ccc(OCc3ccccc3)cc12)C1=C(O)CC(c2ccccc2)CC1=O (configuration not stated),0,7,9,8,46*,25,0,5
CC(C)Nc1nc(Cl)nc(N(C#N)CN2C(=O)c3ccccc3C2=O)n1,-2,0,20,17,56*,53*,0,6
CCCCNc1c(-c2ccc(OC)c(SC(C)CC)c2)nc2ccc(Cl)cn12 (configuration not stated),-1,-14,-7,-4,21,.,.,.
CSc1ccc(/C=C/C(=O)c2ccc(NC(=O)Cc3ccccc3)cc2)cc1,-2,2,2,2,92*,80*,1,7
Cc1cccn2c(=O)c3cc(C(=O)NC4CCCC4)n(C)c3nc12,3,-13,-11,9,-7,.,.,.
COc1cccc(NC(=O)c2ccc3c(c2)C(=O)N(CC2CCCO2)C3=O)c1 (configuration not stated),-2,1,-3,1,60*,32,0,8
O=C(NCCCN1CCCC1=O)c1ccccc1OCc1ccc(Cl)cc1Cl,-4,17,5,20,-8,.,.,.
COc1ccc(CCNC(=O)c2ccc([N+](=O)[O-])cc2)cc1,2,-15,-12,-10,-2,.,.,.
Cc1nc(CS(=O)(=O)c2ccc(Cl)cc2)cc(Sc2ccc(Cl)cc2)n1,-5,0,-1,1,73*,62*,0,11
COc1ccc(C(=O)N2CCC(O)(c3ccc(F)cc3)CC2)cc1OC,1,2,-5,15,20,.,.,.
CCOc1ccc(N(CC(=O)N2CCN(c3ccc(F)cc3)CC2)S(=O)(=O)c2c(C)noc2C)cc1,1,17,11,15,13,.,.,.
CC(=O)c1cccc(CN2CCCCC2C(=O)Nc2ccc(Oc3ccccc3)nc2)c1 (configuration not stated),8,3,-15,15,71*,49,1,8
COc1ccc(CCNC(=O)CCCOc2ccc(Cl)cc2)cc1OC,-3,-2,-1,11,6,.,.,.
O=[N+]([O-])c1ccc(CN2CCN(c3ccc([N+](=O)[O-])cc3)CC2)cc1,0,7,0,22,9,.,.,.
COC(=O)c1[nH]c2cc(C)ccc2c1NC(=O)CN1CCOCC1,2,13,0,9,-5,.,.,.
Cc1ccc(CNC(=O)/C=C/c2ccc(S(=O)(=O)NCc3ccco3)cc2)cc1,-2,4,14,14,44*,27,0,-1
Cc1c(C(=O)N(C)C)sc2nc(-c3ccccn3)[nH]c(=O)c12,-8,5,-4,29,-6,.,.,.
SMILES,APJ ag,APJ antagonist,CXCR6 inh,CCR6 antagonist,EBI2 antag,EBI2 antag conf,EBI2 ag,bGal cs
O=C(c1cc2ccccc2o1)N1CCN(CCOc2ccccc2)CC1,-4,-37,-4,10,56*,38,-1,-13
Cc1ccc(/C=C\c2nccc3c2[nH]c2ccccc23)cc1,-3,-7,-13,-19,74*,46,-1,-8
N#Cc1nc(COc2ccccc2)oc1N1CCN(Cc2ccccc2)CC1,0,8,7,14,37,.,.,.
O=C(/C=C/c1ccccc1)N1CCN(c2cccc(Cl)n2)CC1,-2,5,2,10,91*,82*,0,-20
COc1ccc(NC(=O)C2CCCN2C(=O)Nc2ccccc2)cc1OC (configuration not stated),-8,-1,-4,1,-8,.,.,.
CCOC(=O)C1CCN(C(=O)c2cc3cc(C)ccc3[nH]2)CC1,-2,12,-2,10,85*,67*,-1,-6
O=C(/C=C/c1cccs1)N1CCN(c2ccc(F)cc2)CC1,2,17,5,22,55*,36,1,7
O=C(c1cc2ccccc2o1)N1CCN(S(=O)(=O)c2c(F)cccc2F)CC1,-3,4,2,11,63*,43,0,5
Cc1cc(C(=O)N/N=C/c2c(C)nn(-c3ccccc3)c2C)n[nH]1,-5,-2,-7,3,-5,.,.,.
O=C(c1ccccc1)N1CCN(CC(O)COc2ccc(Br)cc2)CC1 (configuration not stated),1,-16,-8,-1,71*,44,-1,-12
COc1ccc(-n2nnnc2C(c2cccc3ccccc23)N2CCN(C/C=C/c3ccccc3)CC2)cc1 (configuration not stated),.,.,13,.,63*,32,1,2
Cc1onc(-c2ccccc2)c1-c1nnc(-c2ccccc2C(F)(F)F)o1,-3,10,10,1,4,.,.,.
O=C(c1ccc(S(=O)(=O)Nc2cccc(C(F)(F)F)c2)cc1)N1CCN(c2ccccc2O)CC1,8,-16,-1,-2,7,.,.,.
Cn1c(=NC(=O)C2CCN(S(=O)(=O)c3cccs3)CC2)sc2ccccc21,0,5,6,7,57*,26,-1,-15
COc1ccc(C(=O)C2CCN(C(=O)c3ccc(C)cc3)CC2)cc1,-2,1,3,-9,53*,47,-1,-19
CSC1=C(C#N)C(c2ccccc2Cl)C(C(C)=O)=C(C)N1 (configuration not stated),-1,10,8,-3,65*,48,3,10
CN(C)S(=O)(=O)c1ccc2c(c1)C(=O)c1cc(S(=O)(=O)N(C)C)ccc1CC2,1,-5,2,14,12,.,.,.
